# Results reported in ChEMBL document CHEMBL3588859, “Structure activity relationship study of Mezzettiasides natural products and their four new disaccharide analogues for anticancer/antibacterial activity” (Medchemcomm, 2014).
# Experiments:
# Lu1 = assay: Anticancer activity against human Lu1 cells assessed as reduction in cell viability incubated for 48 hrs by MTT assay; format: functional; settings: Lu1, 48 h, read-out: ED50 (the source's name)
# [1] = Anticancer activity against human […] cells assessed as reduction in cell viability incubated for 48 hrs by MTT assay; format: functional; settings: read-out: ED50 (the source's name)
# KB = assay: Anticancer activity against human KB cells assessed as reduction in cell viability incubated for 48 hrs by MTT assay; format: functional; settings: read-out: ED50 (the source's name)
# Bacillus subtilis = assay: Antibacterial activity against Bacillus subtilis JH642 expressing trpC2 pheA assessed as reduction in bacterial growth incubated for 18 to 24 hrs by broth dilution method; format: functional
# NCI-H460 = assay: Anticancer activity against human NCI-H460 cells assessed as reduction in cell viability incubated for 48 hrs by MTT assay; format: functional, cell-based; settings: NCI-H460, 48 h
# Escherichia coli = assay: Antibacterial activity against Escherichia coli BAS901 expressing delta-imp assessed as reduction in bacterial growth incubated for 18 to 24 hrs by broth dilution method; format: functional
# Summary of the method: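 The imp strain was grown in LB with kanamycin at 50 μg/mL overnight, diluted 10-fold, and shaken at 37 °C for 45 min to 2 h (about 10^8 CFU/mL). Diluted about 1000-fold to 10^5 CFU/mL. Drug stocks were 25 mM in DMSO, made up at 4X, and serially diluted 1:2 over seven concentrations. OD600 was read.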
# Staphylococcus aureus [2] = assay: Antibacterial activity against methicillin-sensitive Staphylococcus aureus HG003 assessed as reduction in bacterial growth incubated for 18 to 24 hrs by broth dilution method; format: functional
# Summary of the method: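 Cultured overnight in Mueller Hinton Broth, diluted 10-fold, and shaken at 37 °C for 45 min to 2 h (about 10^8 CFU/mL). Diluted about 1000-fold to 10^5 CFU/mL. Compounds came from 25 mM DMSO stocks, were prepared at 4X, and were serially diluted 1:2 to seven concentrations. OD600 was recorded.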
# Staphylococcus aureus [3] = assay: Antibacterial activity against methicillin-resistant Staphylococcus aureus MW2 assessed as reduction in bacterial growth incubated for 18 to 24 hrs by broth dilution method; format: functional
# Summary of the method: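 Broth […] per NCCLS M7-A6. S. aureus grown overnight in Mueller Hinton Broth, diluted 10-fold, shaken at 37 °C for 45 min–2 h to approx. 10^8 CFU/mL, then diluted ~1000-fold to 10^5 CFU/mL. Compounds from 25 mM DMSO stocks, 1:2 serial dilution over seven concentrations.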
# Enterococcus faecium = assay: Antibacterial activity against Enterococcus faecium assessed as reduction in bacterial growth incubated for 18 to 24 hrs by broth dilution method; format: functional
# Summary of the method: (§1)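 Grown in Brain Heart Infusion broth overnight, diluted 10-fold, and shaken at 37 °C for 45 min to 2 h (about 10^8 CFU/mL). Diluted about 1000-fold to 10^5 CFU/mL. Compounds came from 25 mM DMSO stocks, were made up at 4X working strength, and were serially diluted 1:2 over seven concentrations in microtiter wells. OD600 was read.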
# Enterococcus faecalis = assay: Antibacterial activity against Enterococcus faecalis assessed as reduction in bacterial growth incubated for 18 to 24 hrs by broth dilution method; format: functional; summary of the method: as §1
Structure (SMILES),EC50 (Lu1) [µM],EC50 [1] [µM],EC50 (KB) [µM],MIC (Bacillus subtilis) [µM],IC50 (NCI-H460) [µM],MIC (Escherichia coli) [µM],MIC (Staphylococcus aureus [2]) [µM],MIC (Staphylococcus aureus [3]) [µM],MIC (Enterococcus faecium) [µM],MIC (Enterococcus faecalis) [µM]
CCCCCCCCO[C@@H]1O[C@@H](C)[C@H](OC(=O)CCCCC)[C@@H](O[C@@H]2O[C@@H](C)[C@H](OC(C)=O)[C@@H](O[C@@H]3O[C@@H](C)[C@H](OC(C)=O)[C@@H](OC(C)=O)[C@H]3O)[C@H]2OC(C)=O)[C@H]1O [MEZZETTIASIDE 3],14,6,17,> 128,10,–,–,–,–,–
CCCCCCCCCCCCO[C@@H]1O[C@@H](C)[C@H](O[C@@H]2O[C@@H](C)[C@H](OC(C)=O)[C@@H](O[C@@H]3O[C@@H](C)[C@H](OC(C)=O)[C@@H](O[C@@H]4O[C@@H](C)[C@H](OC(C)=O)[C@@H](O)[C@H]4O)[C@H]3OC(C)=O)[C@H]2O)[C@@H](O)[C@H]1O,–,–,–,4,–,–,–,–,–,–
CCCCCCCCCCCCO[C@@H]1O[C@@H](C)[C@H](O[C@@H]2O[C@@H](C)[C@H](OC(C)=O)[C@@H](O[C@@H]3O[C@@H](C)[C@H](O)[C@@H](OC(C)=O)[C@H]3OC(C)=O)[C@H]2O)[C@@H](O)[C@H]1O,–,–,–,8,–,–,–,–,–,–
CCCCCCCCO[C@@H]1O[C@@H](C)[C@H](OC(=O)CCCCC)[C@@H](O[C@@H]2O[C@@H](C)[C@H](OC(C)=O)[C@@H](OC(=O)C(C)C)[C@H]2OC(C)=O)[C@H]1O,–,–,–,> 128,47,–,–,–,–,–
CCCCCCCCO[C@@H]1O[C@@H](C)[C@H](OC(=O)CCCCC)[C@@H](O[C@@H]2O[C@@H](C)[C@H](OC(C)=O)[C@@H](OC(=O)CCC)[C@H]2OC(C)=O)[C@H]1O,–,–,–,> 128,32,–,–,–,–,–
CCCCCCCCO[C@@H]1O[C@@H](C)[C@H](OC(=O)CCCCC)[C@@H](O[C@@H]2O[C@@H](C)[C@H](OC(C)=O)[C@@H](OC(=O)CC(C)C)[C@H]2OC(C)=O)[C@H]1O,–,–,–,> 128,79,–,–,–,–,–
CCCCCCCCCCCCO[C@@H]1O[C@@H](C)[C@H](O[C@@H]2O[C@@H](C)[C@H](OC(C)=O)[C@@H](O[C@@H]3O[C@@H](C)[C@H](OC(C)=O)[C@@H](O)[C@H]3OC(C)=O)[C@H]2O)[C@@H](O)[C@H]1O,–,–,–,32,–,–,–,–,–,–
CCCCCCCCCCCCO[C@@H]1O[C@@H](C)[C@H](O[C@@H]2O[C@@H](C)[C@H](OC(C)=O)[C@@H](O[C@@H]3O[C@@H](C)[C@H](OC(C)=O)[C@@H](O[C@@H]4O[C@@H](C)[C@H](OC(C)=O)[C@@H](O)[C@H]4OC(C)=O)[C@H]3OC(C)=O)[C@H]2O)[C@@H](O)[C@H]1O,–,–,–,4,8,–,–,–,–,–
CCCCCCCCO[C@@H]1O[C@@H](C)[C@H](OC(=O)CCCCC)[C@@H](O[C@@H]2O[C@@H](C)[C@H](OC(C)=O)[C@@H](O[C@@H]3O[C@@H](C)[C@H](OC(C)=O)[C@@H](O[C@@H]4O[C@@H](C)[C@H](O)[C@@H](O)[C@H]4OC(C)=O)[C@H]3O)[C@H]2OC(C)=O)[C@H]1O,–,–,–,64,259,> 32,> 32,> 32,> 32,32
CCCCCCCCO[C@@H]1O[C@@H](C)[C@H](OC(=O)CCCCC)[C@@H](O[C@@H]2O[C@@H](C)[C@H](OC(C)=O)[C@@H](O)[C@H]2OC(C)=O)[C@H]1O [MEZZETTIASIDEIDE 10],> 20,> 20,> 20,> 128,> 500,–,–,–,–,–
CCCCCCCCO[C@@H]1O[C@@H](C)[C@H](OC(=O)CCCCC)[C@@H](O[C@@H]2O[C@@H](C)[C@H](O)[C@@H](OC(C)=O)[C@H]2OC(C)=O)[C@H]1O [MEZZETTIASIDE 9],9,> 20,19,16,151,> 32,> 32,> 32,> 32,32
CCCCCCCCO[C@@H]1O[C@@H](C)[C@H](OC(=O)CCCCC)[C@@H](O[C@@H]2O[C@@H](C)[C@H](OC(C)=O)[C@@H](O[C@@H]3O[C@@H](C)[C@H](O)[C@@H](O)[C@H]3OC(C)=O)[C@H]2OC(C)=O)[C@H]1O [MEZZETTIASIDE 8],25,10,> 20,16,24,> 32,> 32,> 32,> 32,> 32
CCCCCCCCCCCCO[C@@H]1O[C@@H](C)[C@H](O[C@@H]2O[C@@H](C)[C@H](OC(C)=O)[C@@H](O[C@@H]3O[C@@H](C)[C@H](OC(C)=O)[C@@H](O[C@@H]4O[C@@H](C)[C@H](O)[C@@H](O)[C@H]4OC(C)=O)[C@H]3OC(C)=O)[C@H]2O)[C@@H](O)[C@H]1O,–,–,–,8,–,–,–,–,–,–
CCCCCCCCO[C@@H]1O[C@@H](C)[C@H](OC(=O)CCCCC)[C@@H](O[C@@H]2O[C@@H](C)[C@H](OC(C)=O)[C@@H](O[C@@H]3O[C@@H](C)[C@H](OC(C)=O)[C@@H](O[C@@H]4O[C@@H](C)[C@H](O)[C@@H](OC(C)=O)[C@H]4O)[C@H]3O)[C@H]2OC(C)=O)[C@H]1O,–,–,–,> 128,40,–,–,–,–,–
CCCCCCCCCCCCO[C@@H]1O[C@@H](C)[C@H](O[C@@H]2O[C@@H](C)[C@H](OC(C)=O)[C@@H](O[C@@H]3O[C@@H](C)[C@H](O)[C@@H](O[C@@H]4O[C@@H](C)[C@H](OC(C)=O)[C@@H](O)[C@H]4O)[C@H]3OC(C)=O)[C@H]2O)[C@@H](O)[C@H]1O,–,–,–,8,–,–,–,–,–,–
CCCCCCCCO[C@@H]1O[C@@H](C)[C@H](OC(=O)CCCCC)[C@@H](O[C@@H]2O[C@@H](C)[C@H](OC(C)=O)[C@@H](OC(=O)C(C)(C)C)[C@H]2OC(C)=O)[C@H]1O,–,–,–,> 128,141,–,–,–,–,–
CCCCCCCCO[C@@H]1O[C@@H](C)[C@H](OC(=O)CCCCC)[C@@H](O[C@@H]2O[C@@H](C)[C@H](OC(C)=O)[C@@H](OC(C)=O)[C@H]2OC(C)=O)[C@H]1O [MEZZETTIASIDE 11],9,14,20,> 128,15,–,–,–,–,–
CCCCCCCCO[C@@H]1O[C@@H](C)[C@H](OC(=O)CCCCC)[C@@H](O[C@@H]2O[C@@H](C)[C@H](OC(C)=O)[C@@H](O[C@@H]3O[C@@H](C)[C@H](OC(C)=O)[C@@H](O)[C@H]3O)[C@H]2OC(C)=O)[C@H]1O [MEZZETTIASIDE 4],25,8,19,8,9,> 32,32,> 32,16,16
CCCCCCCCO[C@@H]1O[C@@H](C)[C@H](OC(=O)CCCCC)[C@@H](O[C@@H]2O[C@@H](C)[C@H](OC(C)=O)[C@@H](O[C@@H]3O[C@@H](C)[C@H](OC(C)=O)[C@@H](O)[C@H]3OC(C)=O)[C@H]2OC(C)=O)[C@H]1O [MEZZETTIASIDE 2],10,5,7,> 128,17,–,–,–,–,–
CCCCCCCCO[C@@H]1O[C@@H](C)[C@H](OC(=O)CCCCC)[C@@H](O[C@@H]2O[C@@H](C)[C@H](OC(C)=O)[C@@H](O[C@@H]3O[C@@H](C)[C@H](OC(C)=O)[C@@H](O[C@@H]4O[C@@H](C)[C@H](O)[C@@H](O)[C@H]4O)[C@H]3O)[C@H]2OC(C)=O)[C@H]1O,–,–,–,32,18,> 32,> 32,> 32,> 32,32
